Laboratory results from ChEMBL document CHEMBL3525903 (Drug Metab Dispos, 2013).

How the values were obtained:
[1] = Drug uptake in human intestine at 5 mg, po; type: ADME, tissue-based; details: in vivo
OCTN1 (SLC22A4) = biological target: T1, OCTN1 (SLC22A4) (Homo sapiens, UniProt Q9H015); test: Inhibition of OCTN1 (unknown origin) expressed in HEK293 cells assessed as reduction of [3H]ergothioneine substrate uptake at 100 uM by liquid scintillation counting; type: cell-based; details: HEK293 cells expressing OCTN1, probe [3H]ergothioneine
T1 sequence (Q9H015 whole entry): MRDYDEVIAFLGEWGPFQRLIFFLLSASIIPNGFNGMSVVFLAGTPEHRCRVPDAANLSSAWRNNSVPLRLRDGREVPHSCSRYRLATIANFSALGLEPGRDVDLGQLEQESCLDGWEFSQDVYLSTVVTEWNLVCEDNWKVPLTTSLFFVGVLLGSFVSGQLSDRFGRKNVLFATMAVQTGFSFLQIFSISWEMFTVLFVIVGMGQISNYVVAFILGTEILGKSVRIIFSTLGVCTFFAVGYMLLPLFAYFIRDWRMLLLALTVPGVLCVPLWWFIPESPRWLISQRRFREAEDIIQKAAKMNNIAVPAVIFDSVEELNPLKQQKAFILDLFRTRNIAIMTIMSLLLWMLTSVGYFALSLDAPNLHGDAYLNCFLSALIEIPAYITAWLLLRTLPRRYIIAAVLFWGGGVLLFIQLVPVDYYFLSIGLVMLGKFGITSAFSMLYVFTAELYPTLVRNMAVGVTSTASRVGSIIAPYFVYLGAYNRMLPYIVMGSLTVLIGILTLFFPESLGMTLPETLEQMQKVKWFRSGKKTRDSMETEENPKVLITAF
Outline: (§1)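 HEK293 cells transiently transfected with OAT, OATP or OCT plasmid (FuGENE6; 24 h, then 24 h more with sodium butyrate), or stable OCTN1/OCTN2 lines; vector-transfected cells as control. Washed, preincubated 15–60 min at 37 °C in modified Krebs-Henseleit/25 mM HEPES buffer. Uptake of radiolabelled substrate, 100 µM inhibitor. Cells lysed in NaOH and counted by scintillation; counts normalised to medium radioactivity and Lowry protein; vector uptake subtracted.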

[2] = biological target: T2, Organic anion transporter 3 (Homo sapiens, UniProt Q8TCC7); test: Inhibition of OAT3 (unknown origin) expressed in HEK293 cells assessed as reduction of [3H]E-sul substrate uptake at 100 uM by liquid scintillation counting; type: ADME, cell-based; details: hek293, 100 µM; outline: as §1
T2 sequence (Q8TCC7 whole entry): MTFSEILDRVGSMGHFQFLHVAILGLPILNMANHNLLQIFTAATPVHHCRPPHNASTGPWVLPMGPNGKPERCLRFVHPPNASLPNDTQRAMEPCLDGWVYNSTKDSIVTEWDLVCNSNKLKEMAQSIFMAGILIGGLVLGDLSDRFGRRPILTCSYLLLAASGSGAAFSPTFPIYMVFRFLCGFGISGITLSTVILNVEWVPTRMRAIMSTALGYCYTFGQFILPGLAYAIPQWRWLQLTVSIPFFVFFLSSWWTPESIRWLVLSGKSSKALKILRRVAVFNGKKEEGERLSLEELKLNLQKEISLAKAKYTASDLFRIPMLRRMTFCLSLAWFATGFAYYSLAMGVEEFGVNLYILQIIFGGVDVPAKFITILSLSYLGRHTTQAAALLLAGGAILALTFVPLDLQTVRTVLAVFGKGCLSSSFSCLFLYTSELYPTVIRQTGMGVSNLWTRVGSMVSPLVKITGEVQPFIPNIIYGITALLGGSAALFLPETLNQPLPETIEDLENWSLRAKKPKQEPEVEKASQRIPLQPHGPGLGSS

SMILES: CC#CCn1c(N2CCC[C@@H](N)C2)nc2c1c(=O)n(Cc1nc(C)c3ccccc3n1)c(=O)n2C [LINAGLIPTIN]
- Drug uptake [1]: 42.3 µM
- inhibition at 100 µM (OCTN1 (SLC22A4)): 19.4%
- inhibition (INH) [2]: 0%
